Results from ChEMBL document CHEMBL4325839, “Design, synthesis and biological evaluations of quaternization harman analogues as potential antibacterial agents” (Eur J Med Chem, 2018).
In brackets after ≈: the same amount, converted by molar mass. Activity calls are given as the source filed them. The calls are words filed in the database; no cut-off is given here.

Experiments:
Staphylococcus aureus [1] = assay: Antibacterial activity against Staphylococcus aureus after 18 hrs; assay type: functional
Escherichia coli = assay: Antibacterial activity against Escherichia coli CGMCC 1.1636 after 12 to 14 hrs by double dilution method; assay type: functional
Staphylococcus aureus [2] = assay: Bactericidal activity against methicillin-resistant Staphylococcus aureus ATCC 43300 assessed as cell wall disintegration at 0.5 MIC after 1 hr by scanning electron microscopy analysis; assay type: functional, organism-based
Ralstonia solanacearum [3] = assay: Bactericidal activity against Ralstonia solanacearum CGMCC 1.12711 assessed as cell wall disintegration at 0.5 MIC after 1 hr by scanning electron microscopy analysis; assay type: functional, organism-based
[4] = Thermal stability of the compound at 1 ug/ml at 65 degC after 6 hrs by UHPLC-ESI-MS/MS analysis; assay type: physicochemical
Procedure, shortened: (§1)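 Sample held at 25 °C 0 h, 37 °C 6 h or 65 °C 6 h, then 5 µL injected on UHPLC coupled to ESI-QTOF MS/MS at 0.4 mL/min; sample 2 µg/mL with mobile phase A 10% acetonitrile (ampicillin sodium) or 1 µg/mL with 35% acetonitrile (test compound); residual parent compound monitored.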

[5] = Thermal stability of the compound at 1 ug/ml at 37 degC after 6 hrs by UHPLC-ESI-MS/MS analysis; assay type: physicochemical; procedure, shortened: as §1
Ralstonia solanacearum [6] = assay: Protection against Ralstonia solanacearum-induced infection in eggplant leaf at 8 ug/ml after 3 days relative to control; assay type: functional
Staphylococcus aureus [7] = assay: Antibacterial activity against Staphylococcus aureus CGMCC 1.8721 after 12 to 14 hrs by double dilution method; assay type: functional
[8] = Cytotoxicity against human L02 cells assessed as cell viability at 8 ug/ml by MTT assay; assay type: cell-based; conditions: read-out: Activity
Procedure, shortened: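 MTT viability assay on normal cells (MARC 145 monkey kidney, L02 human hepatocyte) exposed to 8 µg/mL; MTT in PBS then 4 h at 37 °C, 5% CO2; formazan dissolved in DMSO with 15 min shaking; absorbance at 540 nm; viability = treated/untreated absorbance × 100%.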

Bacillus cereus = assay: Antibacterial activity against Bacillus cereus CGMCC 1.1846 after 12 to 14 hrs by double dilution method; assay type: functional
Bacillus subtilis = assay: Antibacterial activity against Bacillus subtilis 769 after 12 to 14 hrs by double dilution method; assay type: functional
[9] = Cytotoxicity against […] MARC145 cells assessed as cell viability at 8 ug/ml by MTT assay; assay type: cell-based; conditions: chlorocebus aethiops, read-out: Activity
Staphylococcus aureus [10] = assay: Bactericidal activity against methicillin-resistant Staphylococcus aureus ATCC 43300 assessed as cell shrinkage at 0.5 MIC after 1 hr by scanning electron microscopy analysis; assay type: functional, organism-based
Staphylococcus aureus [11] = assay: Antibacterial activity against methicillin-resistant Staphylococcus aureus ATCC 43300 after 12 to 14 hrs by double dilution method; assay type: functional
Procedure, shortened: (§2)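 Broth double-dilution MIC per NCCLS. Bacteria at 1×10^6 CFU/mL in Luria-Bertani medium. Compounds dissolved in DMSO as stock, then diluted in medium to 200, 100, 50, 25, 12.5, 6.25 and 3.125 nmol/mL (DMSO <0.5%); some also tested at 256–1 µg/mL. Incubated at 37 °C for 12–14 h. MIC read as lowest concentration giving visible growth inhibition.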

Ralstonia solanacearum [12] = assay: Antibacterial activity against Ralstonia solanacearum CGMCC 1.12711 measured after 12 to 14 hrs by double dilution method; assay type: functional; procedure, shortened: as §2
Ralstonia solanacearum [13] = assay: Bactericidal activity against Ralstonia solanacearum CGMCC 1.12711 assessed as cell shrinkage at 0.5 MIC after 1 hr by scanning electron microscopy analysis; assay type: functional, organism-based
Staphylococcus aureus [14] = assay: Antibacterial activity against methicillin-resistant Staphylococcus aureus after 48 hrs by broth microtube dilution method; assay type: functional
[15] = Thermal stability of the compound at 2 ug/ml at 37 degC after 6 hrs by UHPLC-ESI-MS/MS analysis; assay type: physicochemical; procedure, shortened: as §1
[16] = Thermal stability of the compound at 2 ug/ml at 65 degC after 6 hrs by UHPLC-ESI-MS/MS analysis; assay type: physicochemical; procedure, shortened: as §1
Staphylococcus aureus [17] = assay: Antibacterial activity against multidrug-resistant Staphylococcus aureus XU212 after 24 hrs; assay type: functional; conditions: XU212, 24 h
Staphylococcus aureus [18] = assay: Antibacterial activity against methicillin-resistant Staphylococcus aureus EMRSA15 after 24 hrs; assay type: functional; conditions: EMRSA15, 24 h
Staphylococcus aureus [19] = assay: Antibacterial activity against multidrug-resistant Staphylococcus aureus 1199B after 24 hrs; assay type: functional

Cc1nccc2c1[nH]c1ccccc12 [HARMAN]
MIC (Staphylococcus aureus [1]): 1000 µg/mL (≈ 5490 µM)

COc1ccc2[nH]c3c(-c4ccc5c(c4)OCO5)[n+](Cc4ccc(C(F)(F)F)cc4)ccc3c2c1.[Br-]
MIC (Escherichia coli): 50 µM | Activity (Staphylococcus aureus [2]): Active | Activity (Ralstonia solanacearum [3]): Active | Stability [4]: Stable | Stability [5]: Stable | Activity (Ralstonia solanacearum [6]): 81.3% | MIC (Staphylococcus aureus [7]): 25 µM | viability at 8 ug/ml [8]: 84.6% | MIC (Bacillus cereus): 25 µM | MIC (Bacillus subtilis): 25 µM | viability at 8 ug/ml [9]: 103% | Activity (Staphylococcus aureus [10]): Active | MIC (Staphylococcus aureus [11]): 12.5 µM | MIC (Ralstonia solanacearum [12]): 25 µM | Activity (Ralstonia solanacearum [13]): Active

Cc1ccc2[nH]c3c[n+](C)ccc3c2c1.[I-]
MIC (Staphylococcus aureus [14]): 4 µg/mL

CC1(C)S[C@@H]2[C@H](NC(=O)[C@H](N)c3ccccc3)C(=O)N2[C@H]1C(=O)[O-].[Na+] [AMPICILLIN SODIUM]
MIC (Escherichia coli): 3.12 µM | MIC (Staphylococcus aureus [7]): 3.12 µM | Stability [15]: Unstable | MIC (Bacillus cereus): 200 µM | MIC (Bacillus subtilis): 1.56 µM | Stability [16]: Unstable | MIC (Staphylococcus aureus [11]): 50 µM | MIC (Ralstonia solanacearum [12]): 3.12 µM

O=c1ccc2nccc3c4ccccc4n1c23 [CANTHIN-6-ONE]
MIC (Staphylococcus aureus [17]): 8 to 64 µg/mL (≈ 36.3 to 291 µM) | MIC (Staphylococcus aureus [18]): 8 to 64 µg/mL (≈ 36.3 to 291 µM) | MIC (Staphylococcus aureus [19]): 8 to 64 µg/mL (≈ 36.3 to 291 µM)

FC(F)(F)c1ccc(C[n+]2ccc3c([nH]c4ccccc43)c2-c2ccc3c(c2)OCO3)cc1
MIC (Escherichia coli): 100 µM | MIC (Staphylococcus aureus [7]): 25 µM | viability at 8 ug/ml [8]: 85.7% | MIC (Bacillus cereus): 50 µM | MIC (Bacillus subtilis): 25 µM | viability at 8 ug/ml [9]: 96.3% | MIC (Staphylococcus aureus [11]): 25 µM | MIC (Ralstonia solanacearum [12]): 25 µM

COC(=O)c1ccc(-c2c3[nH]c4ccc(OC)cc4c3cc[n+]2Cc2ccc(C(F)(F)F)cc2)cc1
MIC (Escherichia coli): 200 µM | MIC (Staphylococcus aureus [7]): 25 µM | viability at 8 ug/ml [8]: 71.6% | MIC (Bacillus cereus): 25 µM | MIC (Bacillus subtilis): 25 µM | viability at 8 ug/ml [9]: 93.2% | MIC (Staphylococcus aureus [11]): 25 µM | MIC (Ralstonia solanacearum [12]): 25 µM
